In this test the target is T1, Dual specificity protein phosphatase 22 (Homo sapiens, UniProt Q9NRW4).
T1 sequence (Q9NRW4 whole entry): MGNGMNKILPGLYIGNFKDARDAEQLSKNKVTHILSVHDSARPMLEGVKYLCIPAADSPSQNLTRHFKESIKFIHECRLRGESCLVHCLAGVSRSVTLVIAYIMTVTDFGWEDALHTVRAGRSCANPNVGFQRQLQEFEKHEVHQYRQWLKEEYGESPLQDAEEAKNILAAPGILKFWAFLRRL
Briefly: Inhibition of GST-tagged human recombinant JSP1. The procedure, abridged: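 Fluorescence kinetic phosphatase assay: 30 nM purified recombinant GST-fused human JSP-1 in 50 mM Bis-Tris pH 6.5, 1 mM EDTA, 1 mM DTT, with 10 µM OMFP as substrate. Hydrolysis followed continuously at excitation 485/emission 535 nm for 3 min; initial rate taken from the linear region of the kinetic curve.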
For `Cc1ccc(-c2nc3ccc(NC(=O)N4CCCC(C(=O)NC5CCCC5)C4)cc3nc2-c2ccc(C)cc2)cc1` (stereo not drawn), the half-maximal inhibitory concentration (IC50) is above 40 µM. For the compound `CCN(CC)C(=O)C1CCCN(C(=O)Nc2ccc3nc(-c4ccccc4)c(-c4ccccc4)nc3c2)C1` (stereo not drawn), the IC50 was above 40 µM. As to `CCN(CC)C(=O)C1CCCN(C(=O)Nc2ccc3nc(-c4ccc(C)cc4)c(-c4ccc(C)cc4)nc3c2)C1` (stereo not drawn), the IC50 was above 40 µM. With `O=C(NC1CCCCC1)C1CCCN(C(=O)Nc2ccc3nc(-c4ccc(F)cc4)c(-c4ccc(F)cc4)nc3c2)C1` (stereo not drawn), the half-inhibitory concentration (IC50) is above 40 µM. Regarding `O=C(Nc1ccc2nc(-c3ccc(Br)cc3)c(-c3ccc(Br)cc3)nc2c1)N1CCCC(C(=O)N2CCCC2)C1` (stereo not drawn), the IC50 is above 40 µM. For the compound `COc1nc2ccc(NC(=O)N3CCCC(C(=O)N4CCCCC4)C3)cc2nc1OC` (stereo not drawn), the IC50 is above 100 µM. With `COc1nc2ccc(NC(=O)N3CCCC(C(=O)NC4CCCCC4)C3)cc2nc1OC` (stereo not drawn), the IC50 was above 100 µM. Consider `CCCCN(C)C(=O)C1CCCN(C(=O)Nc2ccc3nc(-c4ccco4)c(-c4ccco4)nc3c2)C1` (stereo not drawn), for which the IC50 worked out at 5.55 µM. To `CCCCN(CC)C(=O)C1CCCN(C(=O)Nc2ccc3nc(-c4ccco4)c(-c4ccco4)nc3c2)C1` (stereo not drawn) belongs 2.35 µM; to `CCCN(CCC)C(=O)C1CCCN(C(=O)Nc2ccc3nc(-c4ccco4)c(-c4ccco4)nc3c2)C1` (stereo not drawn), 2.5 µM.

As for `CC(C)NC(=O)C1CCCN(C(=O)Nc2ccc3nc(-c4ccco4)c(-c4ccco4)nc3c2)C1` (stereo not drawn), the IC50 was above 40 µM. On to `CC(C)CNC(=O)C1CCCN(C(=O)Nc2ccc3nc(-c4ccco4)c(-c4ccco4)nc3c2)C1` (stereo not drawn), for which the IC50 was determined as 8.36 µM. For `CCN(CC)C(=O)C1CCCN(C(=O)Nc2ccc3nc(-c4ccco4)c(-c4ccco4)nc3c2)C1` (stereo not drawn), the half-maximal inhibitory concentration (IC50) came to 12 µM. With `O=C(NC1CCCC1)C1CCCN(C(=O)Nc2ccc3nc(-c4ccco4)c(-c4ccco4)nc3c2)C1` (stereo not drawn), the half-maximal inhibitory concentration (IC50) was found to be 3.02 µM. On to `O=C(NC1CCCCC1)C1CCCN(C(=O)Nc2ccc3nc(-c4ccco4)c(-c4ccco4)nc3c2)C1` (stereo not drawn), for which the IC50 is 2.25 µM. To `O=C(Nc1ccc2nc(-c3ccccc3)c(-c3ccccc3)nc2c1)N1CCCC(C(=O)N2CCCCC2)C1` (stereo not drawn) belongs above 40 µM. Regarding `CN(C)C(=O)C1CCCN(C(=O)Nc2ccc3nc(-c4ccco4)c(-c4ccco4)nc3c2)C1` (stereo not drawn), the 50% inhibitory concentration (IC50) is above 40 µM. `CCNC(=O)C1CCCN(C(=O)Nc2ccc3nc(-c4ccco4)c(-c4ccco4)nc3c2)C1` (stereo not drawn): the 50% inhibitory concentration (IC50) was above 40 µM. `CCCCNC(=O)C1CCCN(C(=O)Nc2ccc3nc(-c4ccco4)c(-c4ccco4)nc3c2)C1` (stereo not drawn): the IC50 worked out at 2.79 µM. To `CCN(CC)C(=O)C1CCCN(C(=O)Nc2ccc3nc(-c4ccc(Br)cc4)c(-c4ccc(Br)cc4)nc3c2)C1` (stereo not drawn) belongs above 40 µM; to `CC(C)(C)NC(=O)C1CCCN(C(=O)Nc2ccc3nc(-c4ccco4)c(-c4ccco4)nc3c2)C1` (stereo not drawn), 8.05 µM; to `CCN(CC)C(=O)C1CCCN(C(=O)Nc2ccc3nc(-c4ccc(F)cc4)c(-c4ccc(F)cc4)nc3c2)C1` (stereo not drawn), above 40 µM. On to `O=C(Nc1ccc2nc(-c3ccco3)c(-c3ccco3)nc2c1)N1CCCC(C(=O)N2CCCCC2)C1` (stereo not drawn), for which the half-maximal inhibitory concentration (IC50) was determined as 8.39 µM.

A word on the IC50: it is the concentration that inhibits the measured activity by half.

(Values after ChEMBL document CHEMBL1144617, “Quinoxalinylurea derivatives as a novel class of JSP-1 inhibitors” (Bioorg Med Chem Lett, 2007).)
